Legend:
MCF7 = assay: Antiproliferative activity against human MCF7 cells after 72 hrs by MTT assay; format: functional, cell-based; conditions: MCF7, 72 h
Jurkat = assay: Antiproliferative activity against human Jurkat cells after 72 hrs by MTT assay; format: functional, cell-based
Outline: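 Cells seeded at 8 × 10³ per well and incubated 18 h at 37 °C, 5% CO₂, then exposed to a range of compound concentrations for 72 h at 37 °C. Jurkat and HL-60 were grown in RPMI-1640, the others in DMEM, with penicillin, streptomycin and 10% FBS. DMSO stocks (10 mM); DMSO ≤0.25% final. Viability by MTT. […] Mean ± SE of ≥3 independent experiments.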

HL-60 = assay: Antiproliferative activity against human HL60 cells after 72 hrs by MTT assay; format: functional, cell-based; conditions: HL-60, 72 h
A549 = assay: Antiproliferative activity against human A549 cells after 72 hrs by MTT assay; format: functional, cell-based; conditions: A549, 72 h
HeLa = assay: Antiproliferative activity against human HeLa cells after 72 hrs by MTT assay; format: functional, cell-based
HT-29 = assay: Antiproliferative activity against human HT-29 cells after 72 hrs by MTT assay; format: functional, cell-based; conditions: HT-29, 72 h
CCRF-CEM = assay: Resistance ratio of IC50 for human vinblastine-resistant CEM/VBL100 cells overexpressing P-glycoprotein to IC50 for human CEM cells; format: functional
Bos taurus = species on record: Bos taurus; assay: Displacement of [3H]colchicine from tubulin in bovine brain at 5 uM DEAE-cellulose filter method
[1] = Inhibition of bovine brain tubulin polymerization preincubated for 15 mins by turbidimetric analysis; set-up: species or system Bos taurus
Outline: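 Bovine brain tubulin (10 μM) in glutamate buffer preincubated with varying compound concentrations for 15 min at 30 °C, then chilled to 0 °C. GTP 0.4 mM added and mixtures warmed to 30 °C in a spectrophotometer; assembly followed by turbidity at 350 nm.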

SMILES	IC50 (MCF7) [nM]	IC50 (Jurkat) [nM]	IC50 (HL-60) [nM]	IC50 (A549) [nM]	IC50 (HeLa) [nM]	IC50 (HT-29) [nM]	IC50 [1] [nM]	Ratio IC50 (CCRF-CEM)	inhibition (Bos taurus) [%]
CC[C@]1(O)C[C@@H]2CN(CCc3c([nH]c4ccccc34)[C@@](C(=O)OC)(c3cc4c(cc3OC)N(C)[C@H]3[C@@](O)(C(=O)OC)[C@H](OC(C)=O)[C@]5(CC)C=CCN6CC[C@]43[C@@H]65)C2)C1 [VINBLASTINE]	–	–	–	–	–	–	–	256.2	–
CNc1nc(-c2cc(OC)c(OC)c(OC)c2)c(-c2ccc3ccccc3c2)s1	21.1	51.1	143	151	128	38.2	960	–	78
CCOc1ccc(-c2sc(C)nc2-c2cc(OC)c(OC)c(OC)c2)cc1	42.3	1740	253	3320	1870	487	1200	–	51
COc1ccc(-c2sc(N(C)C)nc2-c2cc(OC)c(OC)c(OC)c2)cc1	8360	7600	1890	> 10000	3370	497	> 20000	–	–

Now from value to compound, other results behind:

IC50 (MCF7) [nM]	IC50 (Jurkat) [nM]	IC50 (HL-60) [nM]	IC50 (A549) [nM]	IC50 (HeLa) [nM]	IC50 (HT-29) [nM]	IC50 [1] [nM]	SMILES	Ratio IC50 (CCRF-CEM)	inhibition (Bos taurus) [%]
606	1760	3430	2560	500	1420	–	COc1ccc(-c2sc(C)nc2-c2cc(OC)c(OC)c(OC)c2)cc1	–	–
> 10000	> 10000	> 10000	> 10000	> 10000	> 10000	> 20000	COc1cc(-c2nc(N(C)C)sc2-c2ccc(C(F)(F)F)cc2)cc(OC)c1OC	–	–
> 10000	6660	3480	3960	4140	3920	> 20000	COc1cc(-c2nc(N(C)C)sc2-c2ccc(C)cc2)cc(OC)c1OC	–	–
2380	836	2570	2900	1400	729	> 20000	COc1cc(-c2nc(N(C)C)sc2-c2ccc3ccccc3c2)cc(OC)c1OC	–	–

Source: ChEMBL document CHEMBL2202972, “Synthesis and biological evaluation of 2-substituted-4-(3',4',5'-trimethoxyphenyl)-5-aryl thiazoles as anticancer agents” (Bioorg Med Chem, 2012)
